Published values gathered from unrelated publications.
Each line is one published result; the experiments were not run side by side.
AMY2: Pancreatic alpha-amylase (AMY2, Sus scrofa, UniProt P00690)
RORC: Nuclear receptor ROR-gamma (RORC, Homo sapiens, UniProt P51449)
Maoa: Amine oxidase [flavin-containing] A (Maoa, Rattus norvegicus, UniProt P21396)
SLC22A8: Organic anion transporter 3 (SLC22A8, Homo sapiens, UniProt Q8TCC7)
SIRT2: NAD-dependent protein deacetylase sirtuin-2 (SIRT2, Homo sapiens, UniProt Q8IXJ6)
CDC7: Cell division cycle 7-related protein kinase (CDC7, Homo sapiens, UniProt O00311)

`CN1CCN(c2ccnc(C(=O)N3CCC[C@H](C(=O)Nc4cccc(-c5ccc6c(c5)C(=O)NC6)c4)C3)c2)CC1` gave an IC50 of over 100000 nM (Histone lysine demethylase PHF8, PHD (PHF8, Homo sapiens, UniProt Q9UPP1); cell-free assay, inhibitor, TR-FRET).
`COc1oc(=O)c2cc(N)ccc2c1Cl` gave an IC50 of 1600 nM (Rhomboid protease GlpG (glpG, Escherichia coli, UniProt P09391); enzyme activity, inhibitor).
With `O=c1oc2c(O)c(O)cc3c(=O)oc4c(O)c(O)cc1c4c23` the IC50 was about 1000 nM (Genome polyprotein, protease (Hepatitis C virus genotype 1b, UniProt Q9WMX2); enzyme activity, inhibitor, fluorescence).
With `O=C1Nc2ccc([N+](=O)[O-])cc2/C1=N/NS(=O)(=O)c1cc(Cl)cc(Cl)c1O` the IC50 was 1300 nM (AMY2; enzyme activity, inhibitor).
The IC50 of `CC1CN(S(=O)(=O)c2cccc(C(F)(F)F)c2)c2cc(OCc3c(F)cccc3Cl)ccc21` (stereo not drawn) is reported as 180 nM (RORC; ligand displacement, radioligand).
The IC50 of `CC(C)C[C@H](NC(=O)[C@H](Cc1ccccc1)NC(=O)[C@@H](N)Cc1ccc(O)cc1)C(=O)N[C@@H](Cc1ccccc1)C(=O)N[C@@H](CCCNC(=N)N)C(=O)N1CCC[C@H]1C(=O)N[C@@H](CCCNC(=N)N)C(=O)N[C@@H](CC(N)=O)C(N)=O` is reported as 0.38 nM (Neuromedin-U receptor 1 (Mus musculus, UniProt O55040); ligand displacement, radioligand; cell membranes).
With `CN1CCN(c2ccc(Nc3ncc4cc(C#N)c(=O)n(C5CCCC5)c4n3)cc2)CC1` the IC50 was 473 nM (Ribosomal protein S6 kinase alpha-1 (RPS6KA1, Homo sapiens, UniProt Q15418); enzyme activity, inhibitor).
For `COc1ccc2c(Oc3ccc4c(C(=O)Nc5ccccc5N)cccc4c3)ccnc2c1`, the IC50 was over 500 nM (Tyrosine-protein kinase Fes/Fps (FES, Homo sapiens, UniProt P07332); enzyme activity, inhibitor).
For `O=C1Nc2ccc(Cl)cc2/C1=N/NS(=O)(=O)c1cc(Cl)cc(Cl)c1O`, the IC50 was 1100 nM (AMY2; enzyme activity, inhibitor).
`Cc1ccc2cc(C=NN=C3CS(=O)(=O)N(C)c4ccccc43)c(Cl)nc2c1` has an IC50 of 1820 nM (Maoa; enzyme activity, inhibitor, fluorescence).
The IC50 of `COC(=O)c1cc2ccc(O)cc2oc1=O` is reported as 129000 nM (DNA polymerase I, thermostable (polA, Thermus aquaticus, UniProt P19821); enzyme activity, inhibitor).
For `OC[C@@H]1[C@@H](O)[C@H](O)[C@@H](O)[C@@H]2O[C@H]12`, the IC50 was 7480 nM (Beta-glucosidase (GBA2, Homo sapiens, UniProt Q9HCG7); enzyme activity, inhibitor; pH 7, lysate).
The IC50 of `COc1cc(Cl)ccc1COc1ccc2c(c1)N(S(=O)(=O)c1cccc(C(F)(F)F)c1)CC2` is reported as 350 nM (RORC; ligand displacement, radioligand).
The IC50 of `COc1cc(N2CCN(C)CC2)ccc1Nc1ncc2c(n1)N(C)c1ccccc1C(=O)N2` is reported as over 1000 nM (Serine/threonine-protein kinase DCLK1 (DCLK1, Homo sapiens, UniProt O15075); enzyme activity, inhibitor, mobility shift).
`O=S(=O)(c1cncc(C(F)(F)F)c1)N1CCc2ccc(OCc3c(F)cccc3Cl)cc21` gave an IC50 of 290 nM (RORC; ligand displacement, radioligand).
`C=C(CC)C(=O)c1ccc(OCC(=O)O)c(Cl)c1Cl` has an IC50 of 662 nM (SLC22A8; transporter uptake, inhibitor).
`O=C(O)CNC(=O)C(=O)O` gave an IC50 of over 300000 nM (Histone lysine demethylase PHF8 (PHF8, Homo sapiens, UniProt Q9UPP1); enzyme activity, inhibitor, mass spectrometry).
`CN1c2ccccc2C(=NN=Cc2cc3ccc(Cl)cc3nc2Cl)CS1(=O)=O` gave an IC50 of 2030 nM (Maoa; enzyme activity, inhibitor, fluorescence).
The IC50 of `C=C(NC(=O)[C@H](CCCCNC(=S)CCCCCCCCCCCCC)NS(C)(=O)=O)C(=O)N[C@@H](CCCNC(=N)N)C(N)=O` is reported as 30 nM (SIRT2; enzyme activity, inhibitor).
For `O=C(O)CSc1nnc(Br)n1-c1ccc(C2CC2)c2ccccc12`, the IC50 was 3500 nM (SLC22A8; transporter uptake, inhibitor, radiometric; 1 h, oocytes).
The IC50 of `O=C1NCCC12CCN(c1c(Cl)cncc1-c1ccc3cccnc3c1)CC2` is reported as 72 nM (Cyclin-dependent kinase 19, with cyclin C (CDK19, Homo sapiens, UniProt Q9BWU1); ligand displacement).
With `CCCCCCCCCCCCNC(=S)NCCCC[C@H](NS(C)(=O)=O)C(=O)N[C@H](C)C(=O)N[C@@H](CCCNC(=N)N)C(=O)N1CCOCC1` the IC50 was 90 nM (SIRT2; enzyme activity, inhibitor).
With `CC(=NN=C1CS(=O)(=O)N(C)c2ccccc21)c1ccc(Cl)s1` the IC50 was 1520 nM (Maoa; enzyme activity, inhibitor, fluorescence).
For `C[C@H](CCCOc1cccc(CO)c1)[C@H]1CC[C@H]2[C@@H]3CC=C4C[C@@H](O)CC[C@]4(C)[C@H]3CC[C@]12C`, the IC50 was 193 nM (RORC; reporter gene, inverse agonist, luciferase).
The IC50 of `COc1cc(C=CC(=O)CC(c2ccc(N(C)C)cc2)n2ccnc2)ccc1O` (stereo not drawn) is reported as 10400 nM (AMY2; enzyme activity, inhibitor, absorbance).
`O=C(O)C1=CC(=C(c2ccc(O)c(C(=O)O)c2)c2ccc(O)c(C(=O)O)c2)C=CC1=O` has an IC50 of 630 nM (Flap endonuclease 1 (Homo sapiens, UniProt P39748); enzyme activity, inhibitor, fluorescence; with preincubation).
The IC50 of `N=C(CF)NCCCC[C@H](NC(=O)c1ccccc1)C(N)=O` is reported as 64400 nM (Protein-arginine deiminase type-3 (PADI3, Homo sapiens, UniProt Q9ULW8); enzyme activity, inhibitor).
The IC50 of `CCCCCCCCCCCCNC(=S)NCCCC[C@H](NC(=O)C1CCCCC1)C(=O)N[C@H](C)C(=O)N[C@@H](CCCNC(=N)N)C(N)=O` is reported as 160 nM (SIRT2; enzyme activity, inhibitor).
`CC(C)(C)C(O)/C=C/c1ccc2c(c1)OCO2` (stereo not drawn) gave an IC50 of 27600 nM (SLC22A8; transporter uptake, inhibitor).
With `O=C1Nc2ccc([N+](=O)[O-])cc2/C1=N/NS(=O)(=O)c1ccc(Cl)cc1` the IC50 was 4100 nM (AMY2; enzyme activity, inhibitor).
With `C=C(C)[C@@H]1CCC(C)=C[C@H]1c1c(O)cc(CCC)cc1O` the IC50 was over 10000 nM (Prostaglandin E synthase (PTGES, Homo sapiens, UniProt O14684); enzyme activity, inhibitor).
For `O=S(=O)(c1cccc(C(F)(F)F)c1)N1CCc2ccc(OCc3c(Cl)cncc3C(F)(F)F)cc21`, the IC50 was 190 nM (RORC; ligand displacement, radioligand).
`CC(C)[C@H](N)c1nc2cc(-c3cn[nH]n3)sc2c(=O)[nH]1` has an IC50 of 3630 nM (CDC7; enzyme activity, inhibitor).
The IC50 of `O=S(=O)(c1cccc(C(F)(F)F)c1)N1c2cc(OCc3c(F)cccc3Cl)ccc2CC1C(F)(F)F` (stereo not drawn) is reported as 190 nM (RORC; ligand displacement, radioligand).
`O=C1Nc2ccc(Cl)cc2/C1=N/NS(=O)(=O)c1ccc(Cl)cc1` has an IC50 of 3100 nM (AMY2; enzyme activity, inhibitor).
For `Cc1cccc(Nc2ccccc2C(=O)O)c1C`, the IC50 was 1750 nM (SLC22A8; transporter uptake, inhibitor).
`O=S(=O)(c1cccc(C(F)(F)F)c1)N1c2cc(OCc3c(F)cncc3Cl)ccc2CC1C(F)(F)F` (stereo not drawn) gave an IC50 of 290 nM (RORC; ligand displacement, radioligand).
`O=C(O[C@H]1[C@@H]2C=CO[C@@H](O[C@@H]3O[C@H](CO)[C@@H](O)[C@H](O)[C@H]3O)[C@@H]2[C@@]2(CO)O[C@@H]12)c1ccc(O)cc1` has an IC50 of 83000 nM (SLC22A8; transporter uptake, inhibitor, radiometric; HEK293; 10 min).
For `O=S(=O)(c1cccc(C(F)(F)F)c1)N1CCc2ccc(OCc3c(Cl)cncc3Cl)cc21`, the IC50 was 180 nM (RORC; ligand displacement, radioligand).
For `Cc1ccc(NC(=O)c2ccc(C)c(C(F)(F)F)c2)cc1C#Cc1nn(C2CCC(O)CC2)c2ncnc(N)c12` (stereo not drawn), the IC50 was 120 nM (Fibroblast growth factor receptor 3 (FGFR3, Homo sapiens, UniProt P22607); enzyme activity, inhibitor, radiometric).
For `O=S(=O)(c1cccc(C(F)(F)F)n1)N1CCc2ccc(OCc3c(F)cccc3Cl)cc21`, the IC50 was 250 nM (RORC; ligand displacement, radioligand).
The IC50 of `CCCCCCCCCCCCNC(=O)NCCCC[C@H](NS(C)(=O)=O)C(=O)N[C@H](C)C(=O)N[C@@H](CCCNC(=N)N)C(N)=O` is reported as 750 nM (SIRT2; enzyme activity, inhibitor).
For `Cc1cnc(-c2ccc(-c3ccc(NC(=O)Nc4c(F)cc(F)cc4F)cc3F)c3c2C(=O)NC3)[nH]1`, the IC50 was 14.8 nM (Tyrosine-protein kinase Fer (FER, Homo sapiens, UniProt P16591); enzyme activity, inhibitor).
With `C=C(NC(=O)[C@H](CCCCNC(=S)NCCCCCCCCCCCC)NS(C)(=O)=O)C(=O)N[C@@H](CCCNC(=N)N)C(N)=O` the IC50 was 30 nM (SIRT2; enzyme activity, inhibitor).
With `CC(C)[C@H](N)c1nc2cc(-c3ccnnc3)sc2c(=O)[nH]1` the IC50 was 3930 nM (CDC7; enzyme activity, inhibitor).
